In series [1] the test system is Plasmodium falciparum. As to the kind of experiment: Antimalarial activity against mid to late trophozoite stage of Plasmodium falciparum 3D7 infected in RBC assessed as nonviable parasite at 3 uM after 0.5 hrs by SYTO 61 staining-based flow cytometric analysis relative to untreated control. The format is functional. Background: In flow cytometry, cells or beads pass a laser one at a time.

Series [2] relates to Plasmodium falciparum. As to the kind of experiment: Antimalarial activity against mid to late trophozoite stage of Plasmodium falciparum 3D7 infected in RBC assessed as nonviable parasite at 15 uM after 0.5 hrs by SYTO 61 staining-based flow cytometric analysis relative to untreated control. The format is functional.
The nature of series [3]: Selectivity index, ratio of IC50 for HEK293 cells to IC50 for Plasmodium falciparum 3D7 after 72 hrs. The format is toxicity, cell-based. The conditions noted are these: human, read-out: Ratio IC50. The essentials: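 Parasite (3D7) viability assay and HEK293 viability assay, each with a 72 h exposure. Index taken as the ratio of the IC50 values, HEK293 over 3D7.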
For series [4], the system named is Plasmodium falciparum. As to the kind of experiment: Antimalarial activity against Plasmodium falciparum 3D7 infected in RBC assessed as growth inhibition after 48 hrs by SYBR Green-I fluorescence assay. The class given is functional, organism-based. Particulars: 3D7, 48 h. The essentials:
(§1)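 Parasite-infected red cells exposed to compound for 48 h; growth read by SYBR Green-I fluorescence; IC50 derived. Where a ± is given, it is the standard deviation of three individual experiments.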

The subject of series [5] is Plasmodium falciparum. The series is described as follows: Antimalarial activity against mid to late trophozoite stage of Plasmodium falciparum 3D7 infected in RBC assessed as nonviable parasite at 0.6 uM after 0.5 hrs by SYTO 61 staining-based flow cytometric analysis relative to untreated control. The class given is functional.
The test system of series [6] is Plasmodium falciparum. The series is described as follows: Antimalarial activity against Plasmodium falciparum K1 infected in RBC assessed as growth inhibition after 48 hrs by SYBR Green-I fluorescence assay. The format is functional, organism-based. Particulars: K1, 48 h. The essentials:
as §1

In series [7] the test system is Plasmodium falciparum. The series is described as follows: Antimalarial activity against mid to late trophozoite stage of Plasmodium falciparum 3D7 infected in RBC assessed as abnormal mitochondria at 3 uM after 0.5 hrs by MitoTracker Red CMXRos-based fluorescence microscopic analysis relative to untreated control. The class given is functional.
Series [8] deals with Plasmodium falciparum. The series is described as follows: Antimalarial activity against mid to late trophozoite stage of Plasmodium falciparum 3D7 infected in RBC assessed as abnormal mitochondria at 0.6 uM after 0.5 hrs by MitoTracker Red CMXRos-based fluorescence microscopic analysis relative to untreated control. The class given is functional.
Series [9] deals with Plasmodium falciparum. The series is described as follows: Gametocytocidal activity against synchronous stage 4 to 5 of transgenic Plasmodium falciparum NF54 gametocyte harboring pfs16 promoter assessed as parasite viability after 72 hrs by MitoTracker Red CMXRos-based assay. The format is functional, organism-based. The conditions noted are these: NF54, 72 h.
A short description of series [10]: Dissociation constant, pKa of the compound at 50 uM by spectrophotometric analysis. The format is physicochemical.
Series [11] relates to Plasmodium falciparum. As to the kind of experiment: Antimalarial activity against mid to late trophozoite stage of Plasmodium falciparum 3D7 infected in RBC assessed as abnormal mitochondria at 15 uM after 0.5 hrs by MitoTracker Red CMXRos-based fluorescence microscopic analysis relative to untreated control. The format is functional.
Series [12] is described as follows: Inhibition of beta-hematin formation after 24 hrs by spectrophotometric analysis in presence of nonidet P40. The class given is functional.
For series [13], the system named is Plasmodium falciparum. The series is described as follows: Gametocytocidal activity against synchronous stage 1 to 3 of transgenic Plasmodium falciparum NF54 gametocyte harboring pfs16 promoter assessed as parasite viability after 72 hrs by luciferase reporter gene assay. The conditions noted are these: NF54, 72 h. The format is functional, organism-based. A general note: Reporter assays use an easily measured gene product as a stand-in for the process of interest.

Series [14] concerns Plasmodium falciparum. The series is described as follows: Antimalarial activity against mid to late trophozoite stage of Plasmodium falciparum 3D7 infected in RBC assessed as nonviable parasite at 1000 uM after 0.5 hrs by SYTO 61 staining-based flow cytometric analysis relative to untreated control. The class given is functional.
The subject of series [15] is Plasmodium falciparum. As to the kind of experiment: Antimalarial activity against mid to late trophozoite stage of Plasmodium falciparum 3D7 infected in RBC assessed as abnormal mitochondria at 40 uM after 0.5 hrs by MitoTracker Red CMXRos-based fluorescence microscopic analysis relative to untreated control. The format is functional.
Series [16] concerns Plasmodium falciparum. As to the kind of experiment: Gametocytocidal activity against synchronous stage 4 to 5 of transgenic Plasmodium falciparum NF54 gametocyte harboring pfs16 promoter assessed as inhibition of parasite viability at 60 uM after 72 hrs by MitoTracker Red CMXRos-based assay relative to control. The format is functional. The conditions noted are these: NF54, 72 h.

Series [17] concerns Plasmodium falciparum. As to the kind of experiment: Antimalarial activity against mid to late trophozoite stage of Plasmodium falciparum 3D7 infected in RBC assessed as abnormal mitochondria at 0.005 uM after 0.5 hrs by MitoTracker Red CMXRos-based fluorescence microscopic analysis relative to untreated control. The format is functional.
For series [18], the system named is Plasmodium falciparum. The series is described as follows: Antimalarial activity against mid to late trophozoite stage of Plasmodium falciparum 3D7 infected in RBC assessed as nonviable parasite at 0.005 uM after 0.5 hrs by SYTO 61 staining-based flow cytometric analysis relative to untreated control. The format is functional.
The test system of series [19] is Plasmodium falciparum. The series is described as follows: Antimalarial activity against mid to late trophozoite stage of Plasmodium falciparum 3D7 infected in RBC assessed as abnormal mitochondria at 1000 uM after 0.5 hrs by MitoTracker Red CMXRos-based fluorescence microscopic analysis relative to untreated control. The class given is functional.
The subject of series [20] is Plasmodium falciparum. As to the kind of experiment: Antimalarial activity against mid to late trophozoite stage of Plasmodium falciparum 3D7 infected in RBC assessed as abnormal mitochondria at 200 uM after 0.5 hrs by MitoTracker Red CMXRos-based fluorescence microscopic analysis relative to untreated control. The format is functional.
Series [21] concerns Plasmodium falciparum. The series is described as follows: Antimalarial activity against mid to late trophozoite stage of Plasmodium falciparum 3D7 infected in RBC assessed as nonviable parasite at 200 uM after 0.5 hrs by SYTO 61 staining-based flow cytometric analysis relative to untreated control. The class given is functional.
Series [22] concerns Plasmodium falciparum. As to the kind of experiment: Antimalarial activity against mid to late trophozoite stage of Plasmodium falciparum 3D7 infected in RBC assessed as nonviable parasite at 40 uM after 0.5 hrs by SYTO 61 staining-based flow cytometric analysis relative to untreated control. The format is functional.

Results on two compounds are retold here after ChEMBL document CHEMBL2417386, “Novel conjugated quinoline-indoles compromise Plasmodium falciparum mitochondrial function and show promising antimalarial activity” (J Med Chem, 2013).

Where only a bound is given, the exact number is not on record here.

By IC50 is commonly meant the concentration that gives 50% inhibition. A word on the pKa: it is the pH at which an ionisable group is half protonated. The term inhibition denotes the relative decrease from the control value, in per cent.

As for `Nc1cc(/C=C/c2c[nH]c3ccccc23)nc2ccccc12`, the Activity is on record as 77% in the series with Plasmodium falciparum [1]; 88% in the series with Plasmodium falciparum [2]; 46% in the series on Plasmodium falciparum [5]; 66% in the series on Plasmodium falciparum [7]; 27% with Plasmodium falciparum [8]; 93% with Plasmodium falciparum [11]. The selectivity ratio at 72 h in [3] was 79. The IC50 with Plasmodium falciparum [4] was 0.2 µM; in the series with Plasmodium falciparum [6], 0.39 µM; in the series with Plasmodium falciparum [9], 1.4 µM; in series [12], more than 4000 µM; with Plasmodium falciparum [13], 0.37 µM. This compound also registered a pKa at 50 µM in [10] of 9.5.

As for `CCN(CC)CCCC(C)Nc1ccnc2cc(Cl)ccc12` (stereo not drawn) [CHLOROQUINE], the Activity with Plasmodium falciparum [14] turned out to be 85%; with Plasmodium falciparum [15], 0%; with Plasmodium falciparum [17], 12%; in the series on Plasmodium falciparum [18], 84%; in the series with Plasmodium falciparum [19], 8%; in the series on Plasmodium falciparum [20], 5%. Further, the Activity in the series on Plasmodium falciparum [21] turned out to be 36%; in the series with Plasmodium falciparum [22], 23%. The inhibition at 60 µM with Plasmodium falciparum [16] is 100%. Moreover, in series [12], the IC50 is 30 µM.
